Here are results for one compound from ChEMBL document CHEMBL4316598, “Synthesis, antiproliferative and apoptosis induction potential activities of novel bis(indolyl)hydrazide-hydrazone derivatives” (Bioorg Med Chem, 2019).

Structures are written as SMILES. Active and inactive are the calls of the source. The calls are words filed in the database; no cut-off is given here.

In assay [1] the test system is MCF7. Briefly: Induction of apoptosis in human MCF7 cells assessed as increase in Mcl-1 short level at 1 to 3 uM after 24 hrs by Western blot analysis. Type of assay: functional, cell-based. The procedure, abridged:
(§1)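 Cells were treated at 1, 3 and 5 µM for 24 h at 37 °C. Lysis was in ice-cold Triton X-100 buffer with protease and phosphatase inhibitors; nuclear proteins were extracted separately. Protein was quantified by BCA. Lysates were separated by electrophoresis, transferred to nitrocellulose and blocked in non-fat milk for 1 h. Primary antibody was applied overnight at 4 °C and secondary for 1 h at 28 °C. Detection was by enhanced chemiluminescence.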
For orientation: Immunoblotting shows a protein as a band on a membrane.

Assay [2] relates to MCF7. Briefly: Induction of apoptosis in human MCF7 cells assessed as change in Bcl-2 level at 1 to 3 uM after 24 hrs by Western blot analysis. Type of assay: functional, cell-based. In short, it runs like this: as §1
Assay [3] deals with MCF7. Briefly: Induction of apoptosis in human MCF7 cells assessed as up-regulation of acetylated p53 level at 5 uM after 24 hrs by sandwich ELISA. Type of assay: functional, cell-based. In short, it runs like this:
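Cells were treated at 5 µM for 12, 24 and 48 h. Lysis was in ice-cold lysis buffer with 1 mM PMSF (5 min on ice), followed by three freeze-thaw cycles and a 10 min spin at 4 °C. Acetylated and total p53 were measured in the supernatant by kit sandwich ELISA, read at 450 nm. The control index is sample absorbance divided by that of untreated cells at the same time. Values are mean ± SD of triplicate experiments.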

Assay [4] addresses T1, Tyrosine-protein phosphatase non-receptor type 1 (Homo sapiens) (UniProt P18031).
T1 sequence (whole entry): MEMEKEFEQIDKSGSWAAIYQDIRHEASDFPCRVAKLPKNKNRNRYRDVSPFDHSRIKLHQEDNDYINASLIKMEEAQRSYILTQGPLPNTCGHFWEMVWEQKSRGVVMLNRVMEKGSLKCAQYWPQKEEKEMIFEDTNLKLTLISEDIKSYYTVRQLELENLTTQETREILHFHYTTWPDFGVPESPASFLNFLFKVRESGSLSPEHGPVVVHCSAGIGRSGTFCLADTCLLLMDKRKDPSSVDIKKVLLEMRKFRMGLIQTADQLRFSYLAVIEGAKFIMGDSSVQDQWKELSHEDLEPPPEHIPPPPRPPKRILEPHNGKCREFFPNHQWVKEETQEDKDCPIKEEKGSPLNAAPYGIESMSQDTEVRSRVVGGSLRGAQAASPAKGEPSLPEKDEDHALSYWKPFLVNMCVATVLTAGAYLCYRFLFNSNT
Put plainly: Inhibition of recombinant human PTP1B using 6,8-difluoro-4-methylumbelliferyl phosphate fluorogenic substrate measured over 30 mins by fluorescence assay. In short, it runs like this:
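Recombinant human PTP1B, 1.56 ng/well, in buffer of 25 mM HEPES, 50 mM NaCl, 2.5 mM EDTA, DTT and 0.01 mg/mL human albumin. Preincubated with compound for 30 min in the dark, then DiFMUP added (25 μL of 10 μM solution). Fluorescence read after 10 min (ex 360/em 465 nm). Triplicates; % inhibition relative to PTP inhibitor IV (0.16 mM) and buffer controls.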

The test system of assay [5] is MCF7. Briefly: Induction of ROS generation in human MCF7 cells at 5 uM after 8 hrs by DCFH-DA staining-based fluorescence spectrophotometric analysis relative to control. Type of assay: functional. In short, it runs like this:
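DCFH-DA ROS: HeLa or MCF-7 cells at 2×10^6/well cultured 12 h, treated 4 or 8 h; t-BHP (10 μM) is the positive control. DCFH-DA 10 μM added for 10 min at 37 °C, cells washed twice with PBS. Fluorescence read at ex 485/em 520 nm. For the NAC arm, NAC (5 mM) is added to the medium before treatment.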

In assay [6] the target is T2, Mitogen-activated protein kinase; ERK1/ERK2 (Homo sapiens) (UniProt P27361+P28482). Briefly: Activation of ERK1/2 phosphorylation in human MCF7 cells assessed as increase in ratio of phosphorylated ERK1/2 to total ERK1/2 level at 5 uM in presence of ERK1/2 inhibitor PD98059 by ELISA. Type of assay: cell-based. In short, it runs like this: (§2)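 Cell-based ELISA: HeLa or MCF-7 cells (20×10^3/well) grown overnight at 37 °C, 5% CO2, treated with 5 μM, then fixed and blocked. Probed with rabbit anti-total and anti-phospho P38, JNK or ERK1/2 (1:100), then HRP anti-rabbit IgG. Result is the phospho/total ratio; inhibitor arms use […], […] or SP600125. n=3.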
T2 sequence (P27361 whole entry, looked up): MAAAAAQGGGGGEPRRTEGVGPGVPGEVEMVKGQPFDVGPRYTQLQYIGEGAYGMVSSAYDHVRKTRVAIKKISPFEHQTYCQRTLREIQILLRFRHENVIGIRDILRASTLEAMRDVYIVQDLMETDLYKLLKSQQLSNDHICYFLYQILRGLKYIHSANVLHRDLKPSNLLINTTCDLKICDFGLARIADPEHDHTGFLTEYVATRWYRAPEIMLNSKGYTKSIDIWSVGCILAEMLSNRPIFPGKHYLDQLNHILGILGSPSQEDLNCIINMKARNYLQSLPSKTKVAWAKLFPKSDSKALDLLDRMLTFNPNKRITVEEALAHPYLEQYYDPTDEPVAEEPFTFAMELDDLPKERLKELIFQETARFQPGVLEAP
T2 sequence (P28482 whole entry, looked up): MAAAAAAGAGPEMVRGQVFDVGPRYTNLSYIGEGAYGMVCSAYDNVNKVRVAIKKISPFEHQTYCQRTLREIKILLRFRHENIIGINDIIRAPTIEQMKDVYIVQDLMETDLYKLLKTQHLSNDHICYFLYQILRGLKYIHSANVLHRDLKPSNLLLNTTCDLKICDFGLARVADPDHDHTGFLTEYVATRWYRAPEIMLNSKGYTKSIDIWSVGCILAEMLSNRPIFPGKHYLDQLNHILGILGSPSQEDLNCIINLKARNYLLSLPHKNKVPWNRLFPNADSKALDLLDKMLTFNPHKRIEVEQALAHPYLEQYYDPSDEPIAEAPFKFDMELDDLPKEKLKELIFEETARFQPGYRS

In assay [7] the test system is MCF7. Put plainly: Effect on mitochondrial membrane potential in human MCF7 cells assessed as shift change at 5 uM after 2 hrs by Rhodamine 123 dye-based fluorescence assay. Type of assay: functional, cell-based. In short, it runs like this:
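Mitochondrial potential: HeLa or MCF-7 cells treated with 5 µM (final) for 1, 2, 4 and 8 h. Rhodamine 123 added, cells incubated 30 min at 37 °C, washed with PBS, and analysed by flow cytometry. Fluorescence histogram shift is compared with control.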

Assay [8] has as its system HeLa. Briefly: Induction of apoptosis in human HeLa cells assessed as necrotic cells at 1 uM after 16 hrs by annexin-V FITC/propidium iodide staining based flow cytometric analysis relative to control. Type of assay: functional. In short, it runs like this:
(§3)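 Cells were grown in DMEM with 10% heat-inactivated FBS at 37 °C and 5% CO₂, then plated at 500,000 cells/well in 24-well plates. They were treated from a DMSO stock (DMSO ≤0.1%) for 8, 12 or 16 h. After a PBS wash, cells were resuspended in binding buffer (10 mM HEPES pH 7.4, 2.5 mM CaCl₂, 140 mM NaCl, 0.1% BSA), stained 40 min with FITC-annexin V, then with PI, and run on the flow cytometer immediately. Values are the mean of three independent experiments.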
For orientation: A flow cytometer gives signals particle by particle.

In assay [9] the test system is MCF7. Put plainly: Induction of apoptosis in human MCF7 cells assessed as early apoptotic cells at 1 uM after 12 hrs by annexin-V FITC/propidium iodide staining based flow cytometric analysis relative to control. Type of assay: functional. In short, it runs like this:
as §3

The subject of assay [10] is HeLa. Briefly: Induction of apoptosis in human HeLa cells assessed as necrotic cells at 1 uM after 8 hrs by annexin-V FITC/propidium iodide staining based flow cytometric analysis relative to control. Type of assay: functional. In short, it runs like this: as §3
Assay [11] has as its system HeLa. Put plainly: Induction of nitric oxide production in human HeLa cells measured over 8 hrs by Griess reaction based assay. Type of assay: functional, cell-based. The procedure, abridged: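 Cells seeded at 2×10^6 cells/well for 12 h, then exposed to 1, 5 and 10 μM compound for 8 h at 37 °C. Culture supernatant mixed with Griess reagent (0.002% N-1-naphthyl-ethylenediamine dihydrochloride, 0.5% sulfanilic acid, 14% glacial acetic acid). Nitrite read by absorbance at 550 nm and compared with vehicle group.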
(The Griess reaction detects nitrite, a stable product of nitric oxide.)

For a further assay, the system named is A549. Briefly: Cytotoxicity against human A549 cells assessed as reduction in cell viability after 4 hrs by MTT assay. Type of assay: functional, cell-based. The procedure, abridged: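 MTT: 10,000–20,000 cells/well attached for 16 h, then washed twice with serum-free RPMI. Treated with 1–200 µM for 4 h, 3 parallel runs per concentration. MTT added for 2 h; medium partly removed and isopropanol added. A590 read. Viability = (A treated − A doxorubicin)/(A medium − A doxorubicin)×100. Mean of three experiments, triplicate wells each.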

In assay [12] the target is T2, Mitogen-activated protein kinase; ERK1/ERK2 (Homo sapiens). Put plainly: Activation of ERK1/2 phosphorylation in human HeLa cells assessed as increase in ratio of phosphorylated ERK1/2 to total ERK1/2 level at 5 uM by ELISA. Type of assay: cell-based. In short, it runs like this: as §2
For assay [13], the system named is HeLa. Put plainly: Induction of apoptosis in human HeLa cells assessed as viable cells at 1 uM after 12 hrs by annexin-V FITC/propidium iodide staining based flow cytometric analysis relative to control. Type of assay: functional. Particulars: read-out: Activity. In short, it runs like this: as §3

By IC50 is commonly meant the concentration that inhibits the measured activity by half. For the compound `Cn1cc(/C=N\NC(=O)c2cn(C)c3ccc(Br)cc23)c2ccccc21`, the result (with MCF7 [1]; in the assay on MCF7 [3]; with MCF7 [7]; in [12]) was Active. The outcome (in the assay with MCF7 [2]; in [6]) was inactive. Besides, the inhibition entry in assay [4] is “Dose-dependent effect”. Also, the Activity was 48.3% with MCF7 [5]; 1.77% in the assay with HeLa [8]; 21.18% with MCF7 [9]; 0.57% in the assay with HeLa [10]; “Dose-dependent effect” in the assay with HeLa [11]; “Dose-dependent effect” with A549. Further, the half-inhibitory concentration (IC50) in the assay on A549 (Homo sapiens, A549, 4 h, read-out: IC50) was 0.793 to 5.49 µM. Moreover, the viability at 1 µM with HeLa [13] stood at 47.8%.
